The source made the active and inactive calls. The rule behind the calls is not given here.
Columns and labels:
[1] = target: T1, Nucleotide-binding oligomerization domain-containing protein 1 (Homo sapiens) (UniProt Q9Y239); test: Agonist activity at NOD1 in HEK-Blue hNOD2 cells assessed as increase in NFkappaB transactivation-mediated SEAP activity measured after 18 hrs by spectrophotometric method; format: cell-based; conditions: HEK-Blue hNOD1, in the assay text read “HEK-Blue hNOD1 cells” for “HEK-Blue hNOD2 cells”
T1 sequence (whole entry): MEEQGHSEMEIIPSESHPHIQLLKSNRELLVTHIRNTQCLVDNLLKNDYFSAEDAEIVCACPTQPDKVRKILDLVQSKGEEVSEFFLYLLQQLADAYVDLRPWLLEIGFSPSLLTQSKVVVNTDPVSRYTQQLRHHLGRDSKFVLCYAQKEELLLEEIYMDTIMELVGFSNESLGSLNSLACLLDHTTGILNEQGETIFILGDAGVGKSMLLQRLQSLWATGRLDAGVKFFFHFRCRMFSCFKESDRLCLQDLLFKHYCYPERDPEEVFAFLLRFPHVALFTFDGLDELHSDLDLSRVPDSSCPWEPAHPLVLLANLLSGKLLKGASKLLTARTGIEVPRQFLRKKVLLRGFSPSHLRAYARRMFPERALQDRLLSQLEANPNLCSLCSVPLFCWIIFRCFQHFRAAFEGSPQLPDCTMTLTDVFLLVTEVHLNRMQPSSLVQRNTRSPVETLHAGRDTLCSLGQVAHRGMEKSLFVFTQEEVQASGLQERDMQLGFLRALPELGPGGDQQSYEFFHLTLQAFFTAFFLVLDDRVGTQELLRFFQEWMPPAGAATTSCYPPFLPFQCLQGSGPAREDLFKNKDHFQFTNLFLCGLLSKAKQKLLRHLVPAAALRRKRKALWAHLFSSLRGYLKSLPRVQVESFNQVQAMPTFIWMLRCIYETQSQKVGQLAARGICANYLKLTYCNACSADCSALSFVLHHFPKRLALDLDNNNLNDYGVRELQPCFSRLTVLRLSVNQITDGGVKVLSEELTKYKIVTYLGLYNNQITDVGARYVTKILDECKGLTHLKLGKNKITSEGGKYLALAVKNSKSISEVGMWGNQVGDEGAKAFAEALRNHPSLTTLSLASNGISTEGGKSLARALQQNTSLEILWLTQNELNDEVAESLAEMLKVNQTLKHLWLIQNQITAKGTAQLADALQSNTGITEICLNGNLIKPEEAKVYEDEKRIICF
Procedure, shortened: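 Counter-screen in HEK-Blue NOD1 cells (HEK293 stably expressing human NOD1 plus an NF-κB-inducible SEAP reporter), seeded at 2.5 × 10^5 cells/mL in HEK-Blue detection medium. Compounds at 2 μM versus 0.1% DMSO vehicle, 18 h at 37 °C, 5% CO2. SEAP read as absorbance at 630 nm. Duplicates, at least two independent experiments.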

[2] = test system: PBMC; test: Immunostimulatory activity in human PBMC cells assessed as increase in LPS-induced TNF-alpha production at 2 uM incubated for 18 hrs by flow cytometry analysis; format: functional, cell-based
Procedure, shortened: (§1)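 Human PBMCs from healthy donors, 1 × 10^6 cells/mL in RPMI 1640 with 10% FBS, treated with 2 μM compound or 0.1% DMSO, without or with LPS 10 ng/mL, for 18 h at 37 °C. Supernatant cytokines quantified by cytometric bead array (human inflammatory panel) on a flow cytometer against recombinant standards. Four independent donors. Repeated-measures one-way ANOVA with Dunnett.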

[3] = test system: PBMC; test: Immunostimulatory activity in human PBMC cells assessed as increase in IL-6 production at 2 uM incubated for 18 hrs by flow cytometry analysis; format: functional, cell-based; procedure, shortened: as §1
[4] = test system: PBMC; test: Immunostimulatory activity in human PBMC cells assessed as increase in LPS-induced IL-1beta production at 2 uM incubated for 18 hrs by flow cytometry analysis; format: functional, cell-based; procedure, shortened: as §1
[5] = test system: PBMC; test: Immunostimulatory activity in human PBMC cells assessed as increase in LPS-induced IL-8 production at 2 uM incubated for 18 hrs by flow cytometry analysis; format: functional, cell-based; procedure, shortened: as §1
[6] = test system: PBMC; test: Immunostimulatory activity in human PBMC cells assessed as increase in TNF-alpha production at 2 uM incubated for 18 hrs by flow cytometry analysis; format: functional, cell-based; procedure, shortened: as §1
[7] = test system: PBMC; test: Immunostimulatory activity in human PBMC cells assessed as increase in LPS-induced IL-6 production at 2 uM incubated for 18 hrs by flow cytometry analysis; format: functional, cell-based; procedure, shortened: as §1
[8] = Cytotoxicity against HEK-Blue hNOD2 cells assessed as reduction in metabolic activity at 20 uM incubated for 18 hrs by MTS assay; format: toxicity, cell-based; conditions: human, hek-blue hnod2, 18 h
Procedure, shortened: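 HEK-Blue NOD2 cells, 40 000 per well, exposed to 20 μM compound or 0.1% DMSO for 18 h at 37 °C, 5% CO2. Metabolic activity measured by MTS (CellTiter 96 AQueous One) reagent. Duplicates, two independent biological replicates.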

[9] = test system: PBMC; test: Immunostimulatory activity in human PBMC cells assessed as increase in IL-1beta production at 2 uM incubated for 18 hrs by flow cytometry analysis; format: functional, cell-based; procedure, shortened: as §1
[10] = test system: Mus musculus; test: Immuno-adjuvant activity in NIH/OlaHsd mouse assessed as increase in ovalbumin specific […] associated IgG2a production in sera at 0.30 micromol administered subcutaneously on day 1 and as booster dose on day 21 with ovalbumin loaded neutral liposomes and measured 1 week post booster dose by ELISA; format: functional, organism-based; conditions: dose 0.3 µmol, time 28.0 day
Procedure, shortened: (§2)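 Groups of 5 female NIH/OlaHsd mice, 2.0–2.5 months old, immunized with ovalbumin-loaded neutral liposomes (10 μg ovalbumin per dose) containing 0.30 μmol adjuvant per dose, plus one booster dose. Serum ovalbumin-specific IgG, IgG1 and IgG2a measured 1 week after the booster. Mean ± SEM of 5 mice.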

[11] = test system: PBMC; test: Immunostimulatory activity in human PBMC cells assessed as increase in IL-8 production at 2 uM incubated for 18 hrs by flow cytometry analysis; format: functional, cell-based; procedure, shortened: as §1
[12] = test system: Mus musculus; test: Immuno-adjuvant activity in NIH/OlaHsd mouse assessed as increase in ovalbumin specific […] associated IgG1 production in sera at 0.15 micromol administered subcutaneously on day 1 and as booster dose on day 21 and 28 with ovalbumin loaded liposomes by ELISA; format: functional, organism-based; conditions: dose 0.15 µmol, time 28.0 day
Procedure, shortened: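 Groups of 5 female NIH/OlaHsd mice, 2.0–2.5 months old, immunized with ovalbumin-loaded liposomes (10 μg ovalbumin per dose) containing 0.15 μmol adjuvant per dose. Liposomes were neutral (PC–cholesterol 7:5), anionic (PC–cholesterol–dicetylphosphate 7:5:1) or mannosylated (PC–cholesterol–mannose-PEG-PA 7:5:0.5). Serum ovalbumin-specific IgG, IgG1 and IgG2a measured 1 week after the second booster. Mean ± SEM.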

[13] = test system: Mus musculus; test: Immuno-adjuvant activity in NIH/OlaHsd mouse assessed as increase in ovalbumin specific IgG production in sera at 0.30 micromol administered subcutaneously on day 1 and as booster dose on day 21 with ovalbumin loaded neutral liposomes and measured 1 week post booster dose by ELISA; format: functional, organism-based; conditions: dose 0.3 µmol, time 28.0 day; procedure, shortened: as §2
[14] = test system: Mus musculus; test: Immuno-adjuvant activity in NIH/OlaHsd mouse assessed as increase in ovalbumin specific […] associated IgG1 production in sera at 0.30 micromol administered subcutaneously on day 1 and as booster dose on day 21 with ovalbumin loaded neutral liposomes and measured 1 week post booster dose by ELISA; format: functional, organism-based; conditions: dose 0.3 µmol, time 28.0 day; procedure, shortened: as §2
[15] = test system: BMDC; test: Induction of mouse BMDC-mediated ovalbumin specific CD4+ T cell activation assessed as increase in IL-6 production at 10 uM incubated for 72 hrs by flow cytometric analysis; format: functional, cell-based
Procedure, shortened: (§3)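 BMDCs from C57BL/6 mouse tibia (7 days in GM-CSF 20 ng/mL, >90% CD11c+) pulsed 18 h with compound (1 or 10 μM) plus ovalbumin 50 μg/mL, then washed. They were cocultured 72 h with CFSE-labelled naive OT-II CD4+ T cells. CD25+/CFSE-low fraction of live Thy1.2+CD4+ cells read by flow cytometry; supernatant cytokines also measured. Duplicates of two independent experiments.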

[16] = test system: BMDC; test: Induction of mouse BMDC-mediated ovalbumin specific CD4+ T cell activation assessed as increase in CD25 expression at 10 uM incubated for 72 hrs by CFSE staining based flow cytometric analysis; format: functional; procedure, shortened: as §3
[17] = test system: BMDC; test: Induction of mouse BMDC-mediated ovalbumin specific CD4+ T cell activation assessed as increase in TNF-alpha production at 10 uM incubated for 72 hrs by flow cytometric analysis; format: functional, cell-based; procedure, shortened: as §3
[18] = test system: BMDC; test: Induction of mouse BMDC-mediated ovalbumin specific CD4+ T cell activation assessed as increase in IFN-gamma production at 10 uM incubated for 72 hrs by flow cytometric analysis; format: functional, cell-based; procedure, shortened: as §3
[19] = test system: BMDC; test: Induction of mouse BMDC-mediated ovalbumin specific CD4+ T cell activation assessed as increase in CD25 expression at 1 uM incubated for 72 hrs by CFSE staining based flow cytometric analysis; format: functional; procedure, shortened: as §3
[20] = test system: BMDC; test: Induction of mouse BMDC-mediated ovalbumin specific CD4+ T cell activation assessed as increase in IL-17A production at 10 uM incubated for 72 hrs by flow cytometric analysis; format: functional, cell-based; procedure, shortened: as §3
[21] = test system: BMDC; test: Induction of mouse BMDC-mediated ovalbumin specific CD4+ T cell activation assessed as increase in IL-2 production at 10 uM incubated for 72 hrs by flow cytometric analysis; format: functional, cell-based; procedure, shortened: as §3

## CCCCCCCCCCCC(=O)Oc1ccc(/C=C/C(=O)NCC(=O)N[C@H](C(=O)N[C@H](CCC(=O)OCC)C(=O)OCC)C(C)C)cc1OC
[1]
  Activity: inactive
[2]
  Activity: Active
[3]
  Activity: Active
[4]
  Activity: Active
[5]
  Activity: Active
[6]
  Activity: Active
[7]
  Activity: Active
[8]
  Activity: Non-Toxic
[9]
  Activity: Active
[10]
  Activity: inactive
[11]
  Activity: Active

## CC(=O)N[C@H]1C(O)O[C@H](CO)[C@@H](O)[C@@H]1O[C@H](C)C(=O)N[C@@H](C)C(=O)N[C@H](CCC(=O)O)C(N)=O (stereo partly specified) [MURAMYL DIPEPTIDE]
[1]
  Activity: inactive
[2]
  Activity: Active
[3]
  Activity: Active
[4]
  Activity: Active
[5]
  Activity: Active
[6]
  Activity: Active
[12]
  Activity: Active
[7]
  Activity: Active
[8]
  Activity: Non-Toxic
[9]
  Activity: Active
[11]
  Activity: Active

## CCOC(=O)CC[C@@H](NC(=O)[C@@H](NC(=O)CNC(=O)/C=C/c1ccc(OC(C)=O)c(OC)c1)C(C)C)C(=O)OCC
[1]
  Activity: inactive
[2]
  Activity: Active
[3]
  Activity: Active
[4]
  Activity: Active
[5]
  Activity: Active
[6]
  Activity: Active
[7]
  Activity: Active
[8]
  Activity: Non-Toxic
[9]
  Activity: Active
[11]
  Activity: Active

## CCOC(=O)CC[C@@H](NC(=O)[C@@H](NC(=O)CNC(=O)/C=C/c1ccc(O)c(OC)c1)C(C)C)C(=O)OCC
[1]
  Activity: inactive
[13]
  Activity: Active
[14]
  Activity: Active
[8]
  Activity: Non-Toxic

## CCCCCCCCCCCCCCCCCC(=O)Oc1ccc(/C=C/C(=O)NCC(=O)N[C@H](C(=O)N[C@H](CCC(=O)OCC)C(=O)OCC)[C@@H](C)O)cc1OC
[1]
  Activity: inactive
[2]
  Activity: Active
[3]
  Activity: inactive
[4]
  Activity: Active
[5]
  Activity: Active
[6]
  Activity: inactive
[7]
  Activity: Active
[14]
  Activity: inactive
[8]
  Activity: Non-Toxic
[9]
  Activity: inactive
[11]
  Activity: inactive

## COc1cc(/C=C/C(=O)NCC(=O)N[C@H](C(=O)N[C@H](CCC(=O)OC2CCCC2)C(=O)OC2CCCC2)C(C)C)ccc1O
[1]
  Activity: inactive
[15]
  Activity: Active
[2]
  Activity: Active
[3]
  Activity: Active
[4]
  Activity: Active
[5]
  Activity: Active
[16]
  Activity: Active
[13]
  Activity: inactive
[6]
  Activity: Active
[17]
  Activity: Active
[7]
  Activity: Active
[18]
  Activity: Active
[8]
  Activity: Non-Toxic
[19]
  Activity: Active
[9]
  Activity: Active
[10]
  Activity: inactive
[20]
  Activity: Active
[11]
  Activity: Active
[21]
  Activity: Active

Source: ChEMBL document CHEMBL5038594, “Structural Fine-Tuning of Desmuramylpeptide NOD2 Agonists Defines Their In Vivo Adjuvant Activity” (J Med Chem, 2021)
